The source made the active and inactive calls. No cut-off for these calls is given here.
Key:
SH-SY5Y [1] = assay: Neuroprotective activity against amyloid beta (1 to 42)-induced toxicity in human SH-SY5Y cells assessed as decrease in […] mRNA expression at IC50 measured after 48 hrs by SYBR green dye based RT-qPCR analysis; assay type: functional, cell-based
How it was run: (§1)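 Differentiated SH-SY5Y cells in 6-well plates treated 48 h with Aβ1-42 (20 μM) with or without hybrid. mRNA of AD-related genes measured by RT-qPCR, normalized to β-actin. Expressed as fold change versus untreated cells. Triplicate experiments.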

SH-SY5Y [2] = assay: Neuroprotective activity against amyloid beta (1 to 42)-induced toxicity in human SH-SY5Y cells assessed as decrease in PSENEN mRNA expression at IC50 measured after 48 hrs by SYBR green dye based RT-qPCR analysis; assay type: functional, cell-based; how it was run: as §1
SH-SY5Y [3] = assay: Neuroprotective activity against amyloid beta (1 to 42)-induced apoptosis in human SH-SY5Y cells assessed as early apoptotic cells at IC50 measured after 48 hrs by Annexin-V/Propidium iodide staining based flow cytometry (reference value: 0.74%); assay type: functional
SH-SY5Y [4] = assay: Neuroprotective activity against amyloid beta (1 to 42)-induced toxicity in human SH-SY5Y cells assessed as increase in cell viability at 1 to 250 mg/l measured after 48 hrs by LDH release assay; assay type: functional, cell-based; details: dose 1-250 mg/L
How it was run: (§2)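 SH-SY5Y cells grown in DMEM/F12 with 10% FBS and differentiated with retinoic acid (10 μM), seeded at 1×10^4 per well and cultured 24 h. Cells were given hybrids at 1–250 mg/L with or without Aβ1-42 (20 μM) for 48 h. MTT (5 mg/mL) added for 4 h at 37°C, DMSO solubilization, read at 570/630 nm. LDH read at 450 nm. Five independent experiments.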

SH-SY5Y [5] = assay: Neuroprotective activity against amyloid beta (1 to 42)-induced toxicity in human SH-SY5Y cells assessed as increase in ADAM10 mRNA expression at IC50 measured after 48 hrs by SYBR green dye based RT-qPCR analysis; assay type: functional, cell-based; how it was run: as §1
SH-SY5Y [6] = assay: Neuroprotective activity against amyloid beta (1 to 42)-induced toxicity in human SH-SY5Y cells assessed as increase in cell viability at 1 to 250 mg/l measured after 48 hrs by MTT assay; assay type: functional, cell-based; details: dose 1-250 mg/L; how it was run: as §2
Erythrocyte [7] = assay: Cytoprotective activity against H2O2-induced oxidative damage in human RBC assessed as recovery of H2O2-induced cell death at 50 to 100 uM measured after 72 hrs by MTT assay relative to control; assay type: functional; details: dose 50-100 µM
SH-SY5Y [8] = assay: Neuroprotective activity against amyloid beta (1 to 42)-induced toxicity in human SH-SY5Y cells assessed as decrease in BACE1 mRNA expression at IC50 measured after 48 hrs by SYBR green dye based RT-qPCR analysis; assay type: functional, cell-based; how it was run: as §1
SH-SY5Y [9] = assay: Neuroprotective activity against amyloid beta (1 to 42)-induced toxicity in human SH-SY5Y cells assessed as decrease in MAPT mRNA expression at IC50 measured after 48 hrs by SYBR green dye based RT-qPCR analysis; assay type: functional, cell-based; how it was run: as §1
[10] = Stability in simulated gastric fluid at pH 1.2 assessed as relative difference measured after 30 mins in presence of pepsin by HPLC analysis; assay type: ADME; details: isolated protein, pH 1.2, 0.5 h
How it was run: (§3)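 Incubation in simulated gastric fluid (pH 1.2, pepsin) or simulated intestinal fluid (pH 6.8, pancreatin). Aliquots deproteinized with ice-cold acetonitrile, centrifuged at 4°C and 12000 rpm for 10 min, filtered, analyzed by HPLC. RD% = (Ci − Cf)/Ci × 100. Stable if RD < 5%. Means of three experiments.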

Erythrocyte [11] = assay: Cytoprotective activity against H2O2-induced oxidative damage in human RBC assessed as recovery of H2O2-induced cell death at 50 to 100 uM measured after 72 hrs by LDH release assay relative to control; assay type: functional; details: dose 50-100 µM
How it was run: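 Heparinised human whole blood cultured in phytohemagglutinin-containing chromosome medium and co-incubated with hybrids and H2O2 at 37C for 72 h. LDH released into the culture medium was measured with a commercial kit. Triton X-100 served as positive control, with untreated cultures as reference. Cytoprotection was expressed as viability relative to control.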

[12] = Stability in simulated gastric fluid at pH 1.2 assessed as relative difference measured after 60 mins in presence of pepsin by HPLC analysis; assay type: ADME; details: isolated protein, pH 1.2, 1 h; how it was run: as §3
Erythrocyte [13] = assay: Cytoprotective activity against H2O2-induced oxidative damage in human RBC assessed as restoration of antioxidant activity measured after 72 hrs by TAC assay; assay type: functional, cell-based
SH-SY5Y [14] = assay: Neuroprotective activity against amyloid beta (1 to 42)-induced apoptosis in human SH-SY5Y cells assessed as late apoptotic cells at IC50 measured after 48 hrs by Annexin-V/Propidium iodide staining based flow cytometry (reference value: 33.72%); assay type: functional
SH-SY5Y [15] = assay: Neuroprotective activity against amyloid beta (1 to 42)-induced toxicity in human SH-SY5Y cells assessed as decrease in APP mRNA expression at IC50 measured after 48 hrs by SYBR green dye based RT-qPCR analysis; assay type: functional, cell-based; how it was run: as §1
[16] = Stability in simulated gastric fluid at pH 1.2 assessed as relative difference measured after 15 mins in presence of pepsin by HPLC analysis; assay type: ADME; details: isolated protein, pH 1.2, 0.25 h; how it was run: as §3
SH-SY5Y [17] = assay: Neuroprotective activity against amyloid beta (1 to 42)-induced apoptosis in human SH-SY5Y cells assessed as decrease in DNA condensation at IC50 measured after 48 hrs by Hoechst 33258 staining based fluorescence microscopic assay; assay type: functional, cell-based
How it was run: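 Differentiated SH-SY5Y cells, 4×10^4 per well, exposed 48 h to Aβ1-42 (20 μM) with or without hybrid. Fixed in 4% paraformaldehyde for 30 min, stained with Hoechst 33258 for 15 min. Nuclear chromatin condensation and DNA fragmentation scored by fluorescence microscopy at ×200.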

SH-SY5Y [18] = assay: Neuroprotective activity against amyloid beta (1 to 42)-induced toxicity in human SH-SY5Y cells assessed as decrease in APOE mRNA expression at IC50 measured after 48 hrs by SYBR green dye based RT-qPCR analysis; assay type: functional, cell-based; how it was run: as §1
SH-SY5Y [19] = assay: Neuroprotective activity against amyloid beta (1 to 42)-induced toxicity in human SH-SY5Y cells assessed as decrease in TNFalpha mRNA expression at IC50 measured after 48 hrs by SYBR green dye based RT-qPCR analysis; assay type: functional, cell-based; how it was run: as §1
SH-SY5Y [20] = assay: Neuroprotective activity against amyloid beta (1 to 42)-induced toxicity in human SH-SY5Y cells assessed as increase in PSEN mRNA expression at IC50 measured after 48 hrs by SYBR green dye based RT-qPCR analysis; assay type: functional, cell-based; how it was run: as §1
SH-SY5Y [21] = assay: Neuroprotective activity against amyloid beta (1 to 42)-induced toxicity in human SH-SY5Y cells assessed as decrease in EGFR mRNA expression at IC50 measured after 48 hrs by SYBR green dye based RT-qPCR analysis; assay type: functional, cell-based; how it was run: as §1
[22] = Stability in human plasma assessed as observed rate constant by HPLC analysis; assay type: ADME, cell-free
How it was run: (§4)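 Compound stock added to human plasma pre-warmed to 37°C and diluted with 0.02 M phosphate buffer (pH 7.4) to 80% plasma. 100 μL samples taken over time, quenched with 200 μL cold acetonitrile, centrifuged, and supernatant analyzed by HPLC. t½ and kobs are means of three experiments.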

Erythrocyte [23] = assay: Cytoprotective activity against H2O2-induced oxidative damage in human RBC assessed as increase in cell viability measured after 72 hrs by MTT assay; assay type: functional, cell-based
[24] = Half life in human plasma by HPLC analysis; assay type: ADME, cell-free; how it was run: as §4

Row | SMILES | Activity (SH-SY5Y [1]) | Activity (SH-SY5Y [2]) | Activity (SH-SY5Y [3]) [%] | Activity (SH-SY5Y [4]) | Activity (SH-SY5Y [5]) | Activity (SH-SY5Y [6]) | Activity (Erythrocyte [7]) [%] | Activity (SH-SY5Y [8]) | Activity (SH-SY5Y [9]) | fold change (FC) [10] [%] | Activity (Erythrocyte [11]) [%] | fold change (FC) [12] [%] | Activity (Erythrocyte [13]) | Activity (SH-SY5Y [14]) [%] | Activity (SH-SY5Y [15]) | fold change (FC) [16] [%] | Activity (SH-SY5Y [17]) | Activity (SH-SY5Y [18]) | Activity (SH-SY5Y [19]) | Activity (SH-SY5Y [20]) | further results
1 | COc1cc(/C=C/C(=O)NCCCNC(=O)CCCCC2CCSS2)ccc1O (stereo not drawn) | Active | Active | 1.19 | Active | Active | Active | 0.5 | Active | Active | 0.43 | 0.4 | 1.78 | Dose-dependent effect | 9.97 | Active | 0.36 | Active | Active | Active | Active | Activity (SH-SY5Y [21]): Active; K [22]: 0.01 h⁻¹; Activity (Erythrocyte [23]): Dose-dependent effect; half-life [24]: 72.4 h
2 | O=C(CCCCC1CCSS1)NCCCCCOC(=O)Cc1ccc(O)c(O)c1 (stereo not drawn) | Active | Active | 1.86 | Active | Active | Active | 0.5 | Active | Active | 79.35 | 0.4 | 100 | Dose-dependent effect | 9.69 | Active | 35.42 | Active | Active | Active | Active | Activity (SH-SY5Y [21]): Active; K [22]: 20.56 h⁻¹; Activity (Erythrocyte [23]): Dose-dependent effect; half-life [24]: 0.03 h

— ChEMBL document CHEMBL4680120, “Novel anti-Alzheimer phenol-lipoyl hybrids: Synthesis, physico-chemical characterization, and biological evaluation” (Eur J Med Chem, 2020)
